Only some compounds are listed: those with a hit (about 4% of all), similar ones and a draw of the others.
FGF22 binding: binders of human FGF22 protein, primary screen, FGF22 synaptogenesis inhibitor project, biophysical, thermal shift, single point; Fibroblast growth factor 22 (Homo sapiens), Q9HCT0; recombinant FGF22 thermal shift, SYPRO orange fluorescence; percent of sucrose octasulfate shift, DMSO zero; activity (Tm shift, normalised), % at 9.99 µM; 340,000 compounds, 1.5% hits;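 active = mean Tm shift, scaled 0 neutral to 100 positive control, at about 1.3% or above, every replicate too, limit read from the data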
Statin myotox sup: suppressors of statin myotoxicity in C2C12 myotubes, primary screen, cell-based, single point, plate reader. C2C12 myotubes + simvastatin, ATP luminescence, 48 h; scaled: DMSO 0, geranylgeraniol control 100. rescue of ATP level, % at 7.49 µM. 330,000 compounds, 0.78% hits. AID 602340, 2012;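 active = mean ATP rescue above about 67%, or every replicate alone reaching that limit, limit read from the data, passing the limit was not always enough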;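 note: myotubes were challenged with 10 µM simvastatin during compound exposure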
rRNA inh HTS: reduced GFP signal of wild-type E. coli, primary screen, bacterial rRNA inhibitor project, GFP/RFP fluorescence, OD600, single point. E. coli WT GFP vs humanized-ribosome RFP mutants, 24 h; active compounds read low; DMSO median 0, no signal -100. GFP signal change (wild-type ribosome), % (concentration not given with the values). 350,000 compounds, 1.6% hits;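 active = significant combined selectivity score with lowered wild-type GFP, culture density cut under 30%, mutant RFP and density less affected; inactive = any of these conditions unmet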
FN deposition inh: inhibitors of fibronectin matrix deposition, primary screen, AH1F cells, Alexa488-fibronectin fluorescence, plate reader. AID 743247, 2014. inhibition, % at 12.6 µM. AH1F fibroblasts, overnight. 350,000 compounds, 0.086% hits;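 active = mean inhibition across replicates of 30% or more, regardless of how many single replicates reach that level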
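Assay system: AH1F fibroblast monolayer, labelled fibronectin deposition. Amount: 10000 cells per well. Also added: labelled fibronectin 24 nM. Compound: single-point pinned compound. Incubation: cell attachment 1 h, compound and FN exposure overnight. Detection: fluorescence after three HBSS washes, excitation 485 nm, emission 525 nm. Read-out: inhibition of fibronectin deposition signal.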
E-sel inducer: E-selectin induction in HUVECs, primary screen, imaging, HUVEC, immunofluorescence imaging, single point | P16581 | normalized: neutral wells 0, TNF-alpha wells 100 | 260,000 compounds, 0.37% hits | activation, % at 7.58 µM;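 active = mean E-selectin-positive cell signal at least 10% of the positive control, reached in at least 60% of replicates, without over 20% cell loss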
Target sequence (P16581 whole entry, looked up): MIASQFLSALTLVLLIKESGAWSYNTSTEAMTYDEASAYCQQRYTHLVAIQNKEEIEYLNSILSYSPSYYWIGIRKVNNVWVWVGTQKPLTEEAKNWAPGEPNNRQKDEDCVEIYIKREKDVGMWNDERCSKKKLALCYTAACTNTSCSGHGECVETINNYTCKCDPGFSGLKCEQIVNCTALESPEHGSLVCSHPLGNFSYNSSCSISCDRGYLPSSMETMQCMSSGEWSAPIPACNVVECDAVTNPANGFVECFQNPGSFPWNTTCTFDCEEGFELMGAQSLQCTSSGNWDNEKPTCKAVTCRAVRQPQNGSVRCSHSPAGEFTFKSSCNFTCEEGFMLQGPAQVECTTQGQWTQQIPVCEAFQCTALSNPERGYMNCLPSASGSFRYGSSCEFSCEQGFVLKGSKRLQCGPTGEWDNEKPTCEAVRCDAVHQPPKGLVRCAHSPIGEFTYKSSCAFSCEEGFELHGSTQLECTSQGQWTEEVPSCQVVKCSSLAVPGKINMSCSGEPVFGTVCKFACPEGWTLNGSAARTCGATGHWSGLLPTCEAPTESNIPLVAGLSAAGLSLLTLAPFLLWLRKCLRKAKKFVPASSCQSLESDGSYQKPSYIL
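Test system: HUVEC | Signal: Immunofluorescence imaging | Read-out: Percent E-selectin-positive cells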
SIRT5 block: SIRT5 desuccinylase inhibitors, primary screen, biochemical, fluorescence imaging, single point, set 5; Purified SirT5, succinyl-peptide AMC, trypsin-coupled fluorescence; NAD-dependent protein deacylase sirtuin-5, mitochondrial (Homo sapiens), Q9NXA8; 330,000 compounds, 1.1% hits; inhibition, % at 15 µM; in the data active = inhibition above about 15%
Large screens that a line does not name were inactive.

Nc1ccccc1SC(CC(=O)c1ccccc1)c1cccc([N+](=O)[O-])c1 (centres undefined)	rRNA inh HTS -24 (no result: FN deposition inh)
CO[C@@H]1CN(C)C(=O)c2ccc(NC(=O)c3cnccn3)cc2OC[C@H](C)N(C(=O)C2CC2)C[C@@H]1C	none (no result: FN deposition inh)
CCOC(=O)N1CCN(S(=O)(=O)c2c(C)nc3sccn3c2=O)CC1	none (no result: E-sel inducer)
CC[n+]1c(C=C2C=C(C)OC(C)=C2)sc2ccccc21	SIRT5 block 19.3
C[C@H](CO)N1C[C@H](C)[C@H](CN(C)Cc2ccc(-c3ccccc3)cc2)Oc2cc(C#C[C@@H](C)O)ccc2S1(=O)=O	SIRT5 block 25 (no result: FN deposition inh)
C/C(=C\c1ccco1)C1C(C#N)=C(N)Oc2n[nH]c(-c3ccc(C)cc3)c21 (centres undefined)	rRNA inh HTS -27.5 (no result: FN deposition inh, E-sel inducer)
CCOC(=O)Cc1csc(NC(=S)NC(=O)c2ccccc2C)n1	rRNA inh HTS -20 (no result: FN deposition inh, E-sel inducer)
COc1cccc(S(=O)(=O)N2C[C@H](O)COC[C@@H]3O[C@@H](CC(=O)N4CCCCC4)CC[C@H]32)c1	none
CO[C@@H]1CN(C)C(=O)c2ccc(NS(=O)(=O)c3cn(C)cn3)cc2OC[C@@H](C)N(Cc2cccc(C(F)(F)F)c2)C[C@H]1C	none
CCOC(=O)c1ccc(NC(=O)Cn2ncc(Cl)c(Cl)c2=O)cc1	FN deposition inh 31.9 (no result: Statin myotox sup, E-sel inducer)
CC(C)C#Cc1ccc2c(c1)O[C@H](CN(C)C)[C@H](C)CN([C@H](C)CO)S2(=O)=O	none (no result: FN deposition inh, SIRT5 block)
COc1ccc(NC(=O)N(C)C[C@@H]2Oc3ccc(NC(=O)c4ccncc4)cc3CC(=O)N([C@@H](C)CO)C[C@@H]2C)cc1	E-sel inducer 81 (no result: FN deposition inh)
CCc1nn2c(N)c(/C=C3\C=Nc4ccccc43)c(=O)nc2s1	none
COCCCNc1nc2c([nH]1)c(=O)[nH]c(=O)n2C	Statin myotox sup 132.7 (no result: FGF22 binding, rRNA inh HTS, E-sel inducer, SIRT5 block)
CN(C)c1ccc2c(c1)[C@@H]1C[C@@H](CC(=O)NCc3ccc4c(c3)OCO4)O[C@H](CO)[C@@H]1O2	none (no result: FN deposition inh)
CN(c1cccc(NC(=O)c2ccc(C(C)(C)C)cc2)c1)S(C)(=O)=O	FGF22 binding 43
CC(=O)Nc1nc(NC(=O)C(Cl)(Cl)Cl)n(-c2ccccc2)n1	rRNA inh HTS -23
CC=Cc1ccc2n(c1=O)C[C@H]1[C@H](CO)[C@@H](C(=O)NCC(F)(F)F)[C@@H]2N1C(=O)C1CC1 (mixture of isomers)	none (no result: FN deposition inh)
CCC(=O)N1[C@H](CO)[C@H](c2ccccc2)C12CN(C(=O)c1cnccn1)C2	none (no result: FGF22 binding, Statin myotox sup, FN deposition inh, E-sel inducer, SIRT5 block)
COc1cccc(/C=C/C(=O)OCC(=O)N2c3ccccc3CC2C)c1 (centres undefined)	rRNA inh HTS -18 (no result: FGF22 binding, SIRT5 block)
COCC(=O)Nc1ccc2c(c1)C(=O)N(C)[C@H]1CC[C@H](CC(=O)NCCc3ccncc3)O[C@@H]1CO2	none (no result: FGF22 binding, Statin myotox sup, E-sel inducer, SIRT5 block)
C[C@H](O)C#Cc1ccc2c(c1)O[C@H](CN(C)Cc1ccc(-c3ccccc3)cc1)[C@H](C)CN([C@H](C)CO)S2(=O)=O	SIRT5 block 32 (no result: FN deposition inh)
Cc1ccc(C(=O)C=CC=Cc2ccccc2)cc1	none (no result: SIRT5 block)
CCOc1ccc(N2C(=O)/C(=C\c3ccc(O)c(OC)c3)S(=O)(=O)C2c2cccc([N+](=O)[O-])c2)cc1 (centres undefined)	FGF22 binding 44
COCC#Cc1ccc2c(c1)O[C@H](CN(C)CC1CCCC1)[C@@H](C)CN([C@H](C)CO)S2(=O)=O	none
CCCNC(=O)N1CC2(CCN(Cc3cccc(F)c3)CC2)c2c([nH]c3cc(OC)ccc23)[C@@H]1CO	none (no result: Statin myotox sup, FN deposition inh)
COc1ccc2cc(-c3[nH]ncc3CN3CCCC3c3nonc3C)ccc2c1 (centres undefined)	rRNA inh HTS -23 (no result: E-sel inducer)
